# APP 5'UTR act: activates APP 5'UTR luciferase reporter; SH-SY5Y APP 5'UTR luciferase reporter, luminescence; zero percent = DMSO vehicle wells; activation, % at 2 µM; 190,000 tested, 1% active; AID 1276;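 active = activation above a set limit, based on mean plus 3 SD of controls, cut at about 140% in these data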
# STAT1 activator: increases IFN-gamma driven STAT1 reporter signal; 200,000 tested, 2.6% active; NIH 3T3 STAT1-luciferase reporter, luminescence; 100% = IFN-gamma alone, no compound; AID 932; activation (% of control), % at 5.5 µM;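 active = activation above the screen-wide mean activation plus 3 SD, cut at about 130% in these data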;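 also: raw ratio to IFN-gamma control signal so 100% means no change and 0% no light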
# STAT1 inh: reduces IFN-gamma driven STAT1 reporter signal; NIH 3T3 STAT1-luciferase reporter, luminescence; inhibition, % at 5.5 µM; 200,000 tested, 0.35% active;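 active = inhibition above a set limit, the mean inhibition across all tested compounds plus 3 SD, cut at about 34% in these data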;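 also: 0% = IFN-gamma with DMSO and 100% = IFN-gamma with 300 µM nifuroxazide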
# STAT3 inh: reduces IL-6 driven STAT3 reporter signal. U3A cells, IL-6 STAT3-luciferase reporter, luminescence; host cell line lacks STAT1. inhibition, % at 5.5 µM. 190,000 tested, 0.89% active. AID 862;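 active = inhibition above the mean inhibition across all screened compounds plus 3 SD, cut at about 44% in these data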;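 also: 0% = DMSO only wells and 100% = 100 µM nifuroxazide control wells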
# STAT3 activator: increases IL-6 driven STAT3 reporter signal; U3A cells, IL-6 STAT3-luciferase reporter, luminescence; 100% = signal with IL-6 EC80 alone; activation (% of control), % at 5.6 µM; 190,000 tested, 0.91% active; AID 871;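 active = activation above the screen-wide mean of compound activation plus 3 SD, cut at about 130% in these data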;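 also: 0% = background luminescence of wells with medium and substrate only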
#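 system = STAT3-luciferase reporter U3A cells | reagent = IL-6 stimulus at 33 ng/mL final | timing = 1 h compound pre-exposure, 6 h IL-6 stimulation, 37 °C | measured by = luminescence | evaluation = % activation versus median of IL-6-stimulated wells | control set = IL-6-only wells as 100% reference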
# NF-kB expr up: compounds increasing NF-kB expression in human neuronal cells; NF-kB reporter expression; hits give high values; fold change at 12.5 µM; 190,000 tested, 1.6% active; AID 1239; in the data active = fold change above about 3.3
# The depositor's hits bear a star; . = no result shown. A selection: hits, their analogues and other compounds. The true share with any hit is near 4.9%.
SMILES,APP 5'UTR act,STAT1 activator,STAT1 inh,STAT3 inh,STAT3 activator,NF-kB expr up
N#Cc1ccc(C(=O)Nc2cccc3ncccc23)c(F)c1,-10.6,91.8,10.9,5.7,93.5,1.04
COC(=O)c1cccc(NC(=S)NCCC2=CCCCC2)c1,19.7,75.7,27.3,52.9*,59.2,1.05
CNc1nc(-c2ccc3c(c2)CCN3C(=O)c2ccc(F)cc2)cs1,47.0,127.9,-31.8,23.8,82.2,2.02
C/C(=N\NC(=O)c1c(Br)c(C)nn1C)c1ccc(NC(=O)c2ccoc2C)cc1,-12.4,119.8,-21.8,2.0,99.4,1.01
Cc1cnc(NC(=O)c2ccc(OCC3CCCO3)cc2)s1 (configuration not stated),128.0,51.9,50.7*,77.9*,38.0,3.87*
Cc1ccc(NC(=O)CCn2nnc3ccccc32)cc1,19.9,130.5*,-31.8,6.1,96.7,2.21
O=c1c2oc3ccccc3c2ncn1Cc1ccccc1F,4.4,109.8,-10.8,-0.5,106.7,3.54*
Fc1ccc(-c2cnn3c(-c4ccncc4)ccnc23)cc1,199.1*,147.7*,-54.4,36.8,74.4,6.42*
Cc1ccc(S(=O)(=O)/C(C#N)=C/c2c[nH]c3ccccc23)cc1,11.2,84.4,16.9,-32.9,125.5,1.37
COc1cccc(N2CCN(c3ncnc4c3[nH]c3ccc(F)cc34)CC2C)c1 (configuration not stated),-26.7,39.1,67.7*,75.1*,43.5,0.11
O=C(OCc1ccccc1F)c1ccc2c(c1)-c1ccccc1C2=O,26.4,107.5,-8.4,2.2,102.2,4.13*
Cc1ccc(C(=O)Cn2nnc3ccccc32)cc1,103.7,119.2,-21.0,-3.0,102.7,3.34*
CCOC(=O)C(C)/C(C)=N/NC(N)=S (configuration not stated),11.8,103.8,-4.2,-1.3,99.2,0.99
Cn1cc(/C=C2/SC(=O)N(c3ccccc3)C2=O)c2ccccc21,-7.8,132.5*,-36.4,-83.6,172.3*,1.37
Fc1cccc(CN2CCN(c3nc4nonc4nc3NC3CC3)CC2)c1,-3.5,99.2,0.8,0.5,104.7,0.91
COc1ccc(NC(=S)Nc2ccc(N)c([N+](=O)[O-])c2)cc1,-31.7,113.7,-14.9,-18.3,121.5,3.32*
O=c1c(-c2ccc3c(c2)OCCO3)coc2cc(O)cc(O)c12,144.7*,119.3,-21.2,12.4,93.2,5.84*
Cc1cc2nc(-c3ccc(SCC(=O)N4CCc5ccccc54)nc3)[nH]c2cc1C,110.0,139.1*,-43.7,-35.6,137.5*,1.5
O=C(CN1CCOCC1)N/N=C/c1cc2ccccc2nc1Cl,9.4,100.9,-1.0,11.5,95.8,0.68
Cc1nn(C(C)(C)C)c(OC(=O)c2cccs2)c1S(=O)(=O)c1ccccc1,1.5,129.4*,-31.7,-24.8,126.0,1.58
O=C(c1cc(-c2ccccc2)on1)N1CCCC1,60.6,132.2*,-34.9,18.3,87.0,4.11*
Cn1c(Oc2ccc(F)cc2F)c(C=O)c2ccccc21,-8.5,94.5,2.8,9.9,95.6,0.95
COc1ccc2cc(-c3cc(C(=O)O)c4ccccc4n3)ccc2c1,84.2,36.4,72.7*,95.4*,16.6,6.27*
COC(=O)c1ccc(OC(=O)C23CCC(C)(C(=O)O2)C3(C)C)cc1 (configuration not stated),-7.3,91.6,7.1,10.4,97.0,1.03
O=c1oc2ccccc2cc1-c1nc2c(s1)CCc1ccccc1-2,.,103.9,-4.4,-39.0,133.6*,0.96
SMILES,APP 5'UTR act,STAT1 activator,STAT1 inh,STAT3 inh,STAT3 activator,NF-kB expr up
CCC1Oc2ccccc2N(CC(=O)NCc2cccs2)C1=O (configuration not stated),18.2,97.1,2.3,5.1,106.0,1.11
CC(=O)Nc1cccc(C(=O)N/N=C/c2ccc(C)o2)c1,6.6,94.6,4.0,7.9,95.2,1.19
O=C(Nc1ccccc1)Nc1nnc(-c2ccccc2)o1,11.4,106.7,-7.6,12.4,92.2,0.97
CNCc1ccccc1OCC(=O)Nc1ccccc1OC,-8.4,100.6,-8.3,-22.0,119.6,1.2
Cc1cc(C)n(-c2nc3ccccc3c(=O)n2OCC(=O)OCc2ccccc2)n1,-51.4,104.5,-4.9,10.3,98.7,0.93
CCCCSc1nnc(-c2ccccc2)c2ccccc12,12.7,94.7,5.8,-2.3,98.3,1.41
c1ccc(-c2ccccc2-c2nc(-c3cccnc3)no2)cc1,-12.1,100.1,-0.1,5.1,96.7,0.86
O=C(Nc1cnc2ccccc2c1)N1CCCCC1,86.0,135.0*,-35.7,1.8,104.1,2.2
COC(=O)c1ccc(COC(=O)CCc2nc(-c3ccccc3)c(-c3ccccc3)o2)cc1,15.5,97.3,3.0,7.9,98.0,0.8
Cc1ccc(-n2nc3cc(C)c(N)cc3n2)cc1,120.4,106.9,-7.4,27.8,78.3,3.9*
COc1ccc2c(c1)CCc1c(C(=O)NCC(C)C)noc1-2,177.9*,122.1,-26.4,33.7,76.1,6.27*
CC1CCC/C(=C\Nc2ccc(O)cc2)C1=O (configuration not stated),-1.0,136.3*,-40.0,9.5,95.2,2.1
Cc1ccc(-c2nsc3c(N4CCC(C(N)=O)CC4)ncnc23)cc1,142.5*,103.8,-2.7,-12.5,114.1,1.72
CCCC(=O)Nc1ccc2oc(=O)ccc2c1,-12.1,107.5,-10.1,2.8,107.3,1.47
COC(=O)c1nnn(CC(=O)NC(=O)Nc2cccc(Cl)c2C)c1C(=O)OC,-20.0,100.2,-1.2,8.1,94.6,1.04
Cc1cc(F)ccc1S(=O)(=O)N1CCCOC1CNC(=O)C(=O)NCc1ccco1 (configuration not stated),-3.1,94.5,8.1,-1.4,99.1,1.03
CCOC(=O)c1sc(-c2ccccc2)cc1NC(=O)Nc1ccccc1,3.1,99.3,0.8,13.1,90.9,0.84
CC(=O)OCC(=O)Nc1ccc(SC(F)F)cc1,51.5,103.8,-4.5,8.0,96.7,1.07
O=C(NC(Nc1nc2ccc([N+](=O)[O-])cc2s1)(C(F)(F)F)C(F)(F)F)c1ccccc1Cl,-65.9,56.7,47.4*,92.3*,21.9,0.87
COc1ccc(C2NC(c3ccc(OC)cc3OC)C(C)C(=O)C2C)c(OC)c1 (configuration not stated),-8.2,103.1,-6.0,-0.3,101.5,0.84
CNc1cc([N+](=O)[O-])ccc1N/C=C/C(=O)c1ccc2c(c1)OCO2,9.3,134.6*,-38.7,-38.1,134.7*,1.04
COc1ccc2c(c1OC)C(=O)N1c3ccccc3COC21 (configuration not stated),81.9,147.7*,-52.1,11.8,93.2,4.4*
Cc1ccc(Oc2c(C=O)c3ccccc3n2C)cc1,5.4,96.0,4.4,-55.8,144.8*,1.33
O=C(NCCCN1CCCC1=O)C1CCCO1 (configuration not stated),-5.5,100.3,-3.3,12.2,93.7,1.08
COc1ccc(OCC(=O)Nc2cccc(-c3nc4ccccc4o3)c2)cc1,113.1,148.3*,-52.6,4.6,98.2,1.75
C=CCn1c(SCc2c(C)noc2C)nc2cc(C(=O)O)ccc2c1=O,-2.6,101.8,-1.9,12.9,92.2,2.82
C/C(=N\NC(=O)c1ccc(Cl)c(Cl)c1)c1ccc(Br)s1,-51.6,108.5,-9.4,5.4,99.9,1.15

# Bioassay records deposited in PubChem by several laboratories.
